Data from ChEMBL document CHEMBL1124982, “Chemistry and structure-activity relationships of C-17 unsaturated 18-cycloalkyl and cycloalkenyl analogues of enisoprost. Identification of a promising new antiulcer prostaglandin” (1990).

Columns and labels:
Canis familiaris = assay: Tested for gastric antisecretory activity in dogs by intrapouch administration; assay type: functional; details: Canis lupus familiaris, Stomach
Procedure, shortened: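 Adult female beagles (6–11 kg) with Pavlov pouches; after a 30-min basal collection, drug given into the pouch via Thomas cannula in pH 7.4 isoosmotic phosphate buffer with up to 20% ethanol. Fed 10–12 oz canned food 30 min later. Gastric juice collected at 30-min intervals for 4 h; acid output = volume × acidity. Percent reduction from control over 2–5 doses, 2–7 dogs/dose. ED50 by linear regression, 95% limits by Fieller's method.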

Rattus norvegicus = assay: Tested for diarrheal side effects in rats by intragastric administration; assay type: functional; details: po
Procedure, shortened: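 Adult male Charles River rats (210–230 g), individually housed, fasted 24 h with water ad libitum. Logarithmically graded prostaglandin doses given orally, N = 6–12 per group. Diarrhea scored all-or-none for 8 h after dosing. ED50 and 95% confidence intervals by logistic regression.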

Compound	ED50 (Canis familiaris)	ED50 (Rattus norvegicus)
COC(=O)CC/C=C\CC[C@H]1C(=O)C[C@@H](O)[C@@H]1/C=C/C[C@@](C)(O)/C=C/C1=CCCCC1	0.3 µg/kg	> 3160 µg/kg
COC(=O)CC/C=C\CC[C@H]1C(=O)C[C@@H](O)[C@@H]1/C=C/C[C@@](C)(O)C#CC1=CCCC1	2.8 µg/kg	> 3160 µg/kg
COC(=O)CC/C=C\CC[C@H]1C(=O)C[C@@H](O)[C@@H]1/C=C/C[C@@](C)(O)/C=C/C1=CCCC1	0.02 µg/kg	> 3160 µg/kg
COC(=O)CC/C=C\CC[C@H]1C(=O)C[C@@H](O)[C@@H]1/C=C/C[C@@](C)(O)/C=C/C1CC1	0.1 µg/kg	402 µg/kg
COC(=O)CC/C=C\CC[C@H]1C(=O)C[C@@H](O)[C@@H]1/C=C/CC(C)(O)CCC1=CCCC1 (stereo partly specified)	0.1 µg/kg	1180 µg/kg
COC(=O)CC/C=C\CC[C@H]1C(=O)C[C@@H](O)[C@@H]1/C=C/C[C@@](C)(O)/C=C/C1CCC1	0.05 µg/kg	530 µg/kg
COC(=O)CC/C=C\CC[C@H]1C(=O)C[C@@H](O)[C@@H]1/C=C/C[C@@](C)(O)/C=C/C1(C)CC1	0.02 µg/kg	1340 µg/kg
COC(=O)CC/C=C\CC[C@H]1C(=O)C[C@@H](O)[C@@H]1/C=C/C[C@@](C)(O)/C=C/C1CCCC1	0.3 µg/kg	1950 µg/kg
